Results reported in EPA's CvTdb concentration-time database.

Tests used:
[1] = tested on: Rat; test: concentration in plasma after dosing; settings: dosed: Potassium Perfluorobutane Sulfonate, 4 mg/kg, iv, Male, F344
[2] = tested on: Rat; test: concentration in brain after dosing; settings: 1 h; dosed: Potassium Perfluorobutane Sulfonate; 20 mg/kg; oral; Male; Harlan Sprague Dawley
[3] = tested on: Rat; test: concentration in kidney after dosing; settings: 1 h; dosed: Potassium Perfluorobutane Sulfonate; 20 mg/kg; oral; Male; Harlan Sprague Dawley
[4] = tested on: Rat; test: concentration in plasma after dosing; settings: dosed: Potassium Perfluorobutane Sulfonate, 4 mg/kg, oral, Male, Harlan Sprague Dawley
[5] = tested on: rat; test: concentration in liver after dosing (ugEq/g tissue); settings: dosed: benzo[a]pyrene, iv, male, Wistar
[6] = tested on: Rat; test: concentration in plasma after dosing; settings: 6 h; dosed: 2-Hydroxy-4-methoxybenzophenone; 500 mg/kg; oral; Male; F344
[7] = tested on: Mouse; test: concentration in plasma after dosing; settings: 0.25 h; dosed: 2-Hydroxy-4-methoxybenzophenone; 250 mg/kg; oral; Female; B6C3F1
[8] = tested on: Mouse; test: concentration in plasma after dosing; settings: 0.25 h; dosed: 2-Hydroxy-4-methoxybenzophenone; 50 mg/kg; iv; Female; B6C3F1
[9] = tested on: Mouse; test: concentration in plasma after dosing; settings: 0.25 h; dosed: 2-Hydroxy-4-methoxybenzophenone; 50 mg/kg; iv; Male; B6C3F1
[10] = tested on: Rat; test: concentration in plasma after dosing; settings: 4 h; dosed: 2-Hydroxy-4-methoxybenzophenone; 500 mg/kg; oral; Male; F344
[11] = tested on: Rat; test: concentration in plasma after dosing; settings: 0.25 h; dosed: 2-Hydroxy-4-methoxybenzophenone; 500 mg/kg; oral; Female; F344
[12] = tested on: Mouse; test: concentration in plasma after dosing; settings: dosed: 2-Hydroxy-4-methoxybenzophenone, 100 mg/kg, oral, Female, B6C3F1
[13] = tested on: monkey; test: concentration in blood after dosing; negative times count back from the end of exposure; settings: dosed: methanol, 1200 ppm, inhalation, duration: 6 hr, male, Macaca mulatta
In short: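 A PubMed search, classifier screening and manual review identified published in vivo toxicokinetic studies, which together with two structured collections supplied concentration-versus-time and amount-versus-time points. Points were mostly digitised from plot screenshots with WebPlotDigitizer, otherwise copied from tables. Dose, route, subject details and medium were hand-curated from each paper, and sampling and analytical methods are those of the sources, often unreported.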

[14] = tested on: Rat; test: concentration in kidney after dosing; settings: 12 h; dosed: Perfluorooctanoic acid; 12 mg/kg; oral; Male; Harlan Sprague Dawley
[15] = tested on: Rat; test: concentration in brain after dosing; settings: 24 h; dosed: Perfluorooctanoic acid; 12 mg/kg; oral; Male; Harlan Sprague Dawley
[16] = tested on: Rat; test: concentration in plasma after dosing; settings: dosed: Fluorotelomer alcohol 8+2, 12 mg/kg, oral, Male, Harlan Sprague Dawley
[17] = tested on: Rat; test: concentration in kidney after dosing; settings: 6 h; dosed: Fluorotelomer alcohol 8+2; 24 mg/kg; oral; Male; Harlan Sprague Dawley
[18] = tested on: Rat; test: concentration in plasma after dosing; settings: dosed: 678-39-7, 40 mg/kg, iv, Male, F344
[19] = tested on: Rat; test: concentration in liver after dosing; settings: 1 h; dosed: Fluorotelomer alcohol 8+2; 80 mg/kg; oral; Female; Harlan Sprague Dawley
[20] = tested on: Rat; test: concentration in kidney after dosing; settings: 3 h; dosed: Perfluorooctanoic acid; 12 mg/kg; oral; Male; Harlan Sprague Dawley
[21] = tested on: Rat; test: concentration in kidney after dosing; settings: 12 h; dosed: Fluorotelomer alcohol 8+2; 24 mg/kg; oral; Male; Harlan Sprague Dawley
[22] = tested on: Rat; test: concentration in plasma after dosing; settings: dosed: 678-39-7, 12 mg/kg, iv, Male, F344
[23] = tested on: Rat; test: concentration in kidney after dosing; settings: 3 h; dosed: Perfluorooctanoic acid; 80 mg/kg; oral; Female; Harlan Sprague Dawley
[24] = tested on: Rat; test: concentration in plasma after dosing; settings: 0.5 h; dosed: Nitrite; 20 mg/kg; iv; Male; F344
[25] = tested on: Rat; test: concentration in plasma after dosing; settings: dosed: Nitrite, 80 mg/kg, oral, Female, F344
[26] = tested on: Rat; test: concentration in plasma after dosing; settings: 10 min; dosed: Nitrite; 40 mg/kg; oral; Male; F344

O=S(=O)([O-])C(F)(F)C(F)(F)C(F)(F)C(F)(F)F.[K+] [Potassium Perfluorobutane Sulfonate]
concentration in plasma [ng/mL]
Settings	0.25 h	0.5 h	6 h	12 h
[1]	–	22200	–	938
[4]	3580	–	11600	–

Settings	concentration in brain [ng/g]	concentration in kidney [ng/g]
[2]	1210	–
[3]	–	22700

c1ccc2c(c1)cc1ccc3cccc4ccc2c1c34 [benzo[a]pyrene]
concentration in liver, [5]
Settings	2 mg/kg	6 mg/kg	15 mg/kg
0.5 h	2.43	11.4	15.2
0.75 h	1.34	11.1	13.1
1 h	0.34	5.54	4.86
1.5 h	0.91	1.32	8.51
2 h	0.01	0.55	3.39
3 h	–	0.15	0.72
4 h	–	0.09	0.24
5 h	–	0.06	0.14
5 min	11.3	31.2	27.5
6 h	–	0.06	0.16
8 h	–	0.02	0.05
10 min	6.52	24.3	29.8
20 min	4.01	16.1	21.9
24 h	–	0.01	0.01
32 h	–	0.02	–

COc1ccc(C(=O)c2ccccc2)c(O)c1 [2-Hydroxy-4-methoxybenzophenone]
Settings	concentration in plasma [ng/mL]
[6]	189
[7]	88.3
[8]	4680
[9]	7710
[10]	345
[11]	1730

[12]
Settings	concentration in plasma [ng/mL]
0.25 h	81
2 h	4.58
2.5 min	15.3
3 h	5.05
10 min	37.3

CO [methanol]
[13]
Settings	concentration in blood [ng/mL]
0.9399 h	16100
1.959 h	9030
2.967 h	4920
4.499 h	3110
6.031 h	903

[13], during exposure
Settings	concentration in blood [ng/mL]
-98 s	26900
-5.593 h	4820
-5.081 h	8330
-3.07 h	21000

O=C(O)C(F)(F)C(F)(F)C(F)(F)C(F)(F)C(F)(F)C(F)(F)C(F)(F)F [Perfluorooctanoic acid]
Settings	concentration in brain [ng/g]	concentration in kidney [ng/g]	concentration in liver [ng/g]
[14]	–	27000	–
[15]	1290	–	–
[17]	–	421	–
[19]	–	–	727
[20]	–	36800	–
[21]	–	581	–
[23]	–	49700	–

concentration in plasma [ng/mL]
Settings	0.25 h	0.5 h	6 h	9 h
[16]	–	108	–	851
[18]	970	–	1760	–
[22]	–	235	–	438

O=N[O-] [Nitrite]
Settings	concentration in plasma [ng/mL]
[24]	3700
[26]	2600

[25]
Settings	concentration in plasma [ng/mL]
0.5 h	11900
4 h	2400
